The source of these data is ChEMBL document CHEMBL4024779, “Novel Terminal Bipheny-Based Diapophytoene Desaturases (CrtN) Inhibitors as Anti-MRSA/VISR/LRSA Agents with Reduced hERG Activity” (J Med Chem, 2018).

Each structure is given as a SMILES string. Calls of active or inactive are those of the source. Some results are limits rather than exact numbers.

Data set [1] has as its system Staphylococcus aureus. The data set is described as follows: In vivo anti-virulence activity against methicillin-resistant Staphylococcus aureus Mu50 infected in BALB/c mouse model assessed as reduction in bacterial load in heart at 0.1 mg bid for 3.5 days administered intraperitoneally 6 hrs post infection by serial dilution method. Format: functional. More on the design: scale not given: the % may be the effect or the level left. Put shortly:
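Mice were challenged with 1.3 × 10^9 CFU Mu50. Compound was given intraperitoneally, either 24 h before or 6 h after infection. Log10 CFU was counted in kidneys and hearts.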

In data set [2] the test system is Staphylococcus aureus. The data set is described as follows: In vivo anti-virulence activity against methicillin-resistant Staphylococcus aureus Mu50 infected in BALB/c mouse model assessed as reduction in bacterial load in heart at 0.4 mg bid for 4.5 days administered intraperitoneally 24 hrs prior to infection by serial dilution method. Format: functional. More on the design: scale not given: the % may be the effect or the level left. The method, boiled down:
(§1)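 Mice (n=10 per group) infected retro-orbitally with S. aureus Mu50 (1.1 × 10^9 or 1.3 × 10^9 CFU) or NRS271 (2.3 × 10^8 CFU). Compound given i.p. b.i.d., either 6 h after infection for 3.5 d or 24 h before infection for 4.5 d. Mice killed after 4.5 d; log10 CFU per organ counted in kidneys and hearts. Two-tailed Mann−Whitney test.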

Data set [3] is described as follows: (§2) Half life in human liver microsomes at 2 uM after 60 mins in presence of NADPH by LC-MS/MS method. It is filed as ADME, microsome. The following applies: liver microsomes. For orientation: Liver microsomes are a subcellular fraction often used to study metabolism.
The subject of data set [4] is Staphylococcus aureus. Put plainly: Chemo-sensitization activity in non-pigmented Staphylococcus aureus Newman assessed as increase in H2O2-induced bacterial death by measuring survival rate at 1 uM pre-incubated for 24 hrs followed by H2O2 addition measured after 30 mins by serial dilution method (reference value: 33.3%). Format: functional. The method, boiled down:
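S. aureus Newman was pre-incubated with 1 µM compound, with N-acetylcysteine as antioxidant control, or mock-treated. Cells were then exposed to 1.5% H2O2. Percent bacterial survival was compared with the mock-treated culture.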

Another data set has as its system Trichophyton verrucosum. Put plainly: In vitro antifungal activity against Trichophyton verrucosum after 7 days by serial dilution method. It is filed as functional. The following applies: 168 h.
For data set [5], the system named is Staphylococcus aureus. The data set is described as follows: In vivo anti-virulence activity against Staphylococcus aureus Newman infected in BALB/c mouse model assessed as reduction in bacterial load in kidneys at 0.1 mg bid for 3.5 days administered intraperitoneally 6 hrs post infection by serial dilution method. Format: functional, organism-based. The method, boiled down: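 Mice (n=10 per group) got 2.3 × 10^7 CFU S. aureus Newman by retro-orbital injection. Compound was given intraperitoneally b.i.d., either 24 h before infection (4.5 d) or 6 h after infection (3.5 d). Mice were sacrificed after 4.5 d and CFU counted in kidneys and hearts. Groups were compared by two-tailed Mann-Whitney test.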

Data set [6] has as its system Staphylococcus aureus. The data set is described as follows: In vivo anti-virulence activity against methicillin-resistant Staphylococcus aureus NRS271 infected in BALB/c mouse model assessed as reduction in bacterial load in heart at 0.1 mg bid for 3.5 days administered intraperitoneally 6 hrs post infection by serial dilution method. It is filed as functional. The arrangement: scale not given: the % may be the effect or the level left. Put shortly: as §1

Data set [7] can be described thus: Inhibition of CrtN in methicillin-resistant Staphylococcus aureus LRSA56 assessed as reduction in staphyloxanthin levels after 48 hrs by spectrophotometric method-based pigment inhibition assay.
For the next data set, the system named is Pseudomonas aeruginosa. The data set is described as follows: Antibacterial activity against Pseudomonas aeruginosa after 24 hrs by broth dilution method. Format: functional.
Data set [8] relates to Staphylococcus aureus. Put plainly: In vivo anti-virulence activity against Staphylococcus aureus Newman infected in BALB/c mouse model assessed as reduction in bacterial load in heart at 0.2 mg bid for 3.5 days administered orally 6 hrs post infection by serial dilution method relative to vancomycin. It is filed as functional. The arrangement: scale not given: the % may be the effect or the level left. The method, boiled down: (§3)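 Mice got 3.1 × 10^7 CFU S. aureus Newman by retro-orbital injection. Oral compound was given b.i.d. for 3.5 d, starting 6 h after infection. […] Log10 CFU was counted per kidney and per heart.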

Data set [9] is described as follows: Inhibition of CrtN in methicillin-resistant Staphylococcus aureus HS663 assessed as reduction in staphyloxanthin levels after 48 hrs by spectrophotometric method-based pigment inhibition assay.
Data set [10] has as its system Staphylococcus aureus. Put plainly: In vivo anti-virulence activity against Staphylococcus aureus Newman in mouse lethal infection model assessed as host survival rate at 0.1 mg bid for 3.5 days administered intraperitoneally 6 hrs post infection and measured on day 4. Format: functional. The method, boiled down:
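In a lethal sepsis model, mice (n=15) were challenged with 2 × 10^8 CFU S. aureus Newman. Animal survival was recorded daily through day 8.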

The nature of data set [11]: Half life in mouse at 2 mg/kg, iv administered as single dose by LC-MS/MS analysis. It is filed as ADME, organism-based. The following applies: in vivo.
Another data set relates to Liver. Described as §2. Format: ADME, microsome. Conditions: microsomes, 1 h, 2 µM.
Data set [12] in a line: AUC (0 to infinity) in mouse at 2 mg/kg, iv administered as single dose by LC-MS/MS analysis. It is filed as ADME, organism-based. The arrangement: dose 2 mg/kg, time infinity, route intravenous. The following applies: in vivo.
The next data set addresses Cytochrome P450 3A4 (Homo sapiens, UniProt P08684). Put plainly: Inhibition of CYP3A4 in human liver microsomes using testosterone as substrate upto 10 uM after 5 mins in presence of NADPH by LC-MS/MS analysis. It is filed as ADME.
Data set [13] can be described thus: Inhibition of CrtN in methicillin-resistant Staphylococcus aureus NRS108 assessed as reduction in staphyloxanthin levels after 48 hrs by spectrophotometric method-based pigment inhibition assay.
Another data set has as its system Rattus norvegicus. The data set is described as follows: Toxicity in Sprague-Dawley rat at 60 to 1000 mg/kg, po administered as single dose assessed as mortality measured immediately post administration. Format: organism-based. Conditions: in vivo. The method, boiled down: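 Rats, 30 in total, randomised into three groups. Each received a single oral dose of 60, 250 or 1000 mg/kg on day 1. Poisoning symptoms, mortality, behaviour, water and food consumption and body weight monitored immediately and over 2 weeks.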

The subject of data set [14] is Staphylococcus aureus. Put plainly: In vivo anti-virulence activity against methicillin-resistant Staphylococcus aureus NF65Y infected in BALB/c mouse model assessed as reduction in bacterial load in heart at 0.1 mg bid for 3.5 days administered intraperitoneally 6 hrs post infection by serial dilution method relative to linezolid. Format: functional, organism-based. Put shortly:
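Mice infected retro-orbitally with S. aureus NF65Y (3.5 × 10^8 CFU) or XN108 (2.1 × 10^8 CFU). Test compound given i.p. b.i.d. starting 6 h post-infection. […] Log10 CFU per kidney and heart counted. Two-tailed Mann−Whitney test.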

Data set [15] concerns Staphylococcus aureus. Put plainly: In vivo anti-virulence activity against Staphylococcus aureus Newman infected in BALB/c mouse model assessed as reduction in bacterial load in heart at 0.2 mg bid for 3.5 days administered orally 6 hrs post infection by serial dilution method relative to control. It is filed as functional, organism-based. The method, boiled down:
as §3

Data set [16] relates to Staphylococcus aureus. Put plainly: In vivo anti-virulence activity against Staphylococcus aureus Mu50 infected in BALB/c mouse model assessed as reduction in bacterial load in kidney at 0.2 mg bid for 3.5 days administered orally 6 hrs post infection by serial dilution method relative to control. Format: functional, organism-based. Put shortly:
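Mice were infected by retro-orbital injection with Mu50 (4.6 × 10^9 CFU) or NRS271 (3.5 × 10^8 CFU). Oral compound was given b.i.d. for 3.5 d, starting 6 h after infection. Log10 CFU was counted per kidney and per heart.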

Data set [17] can be described thus: Cmax in mouse at 10 mg/kg, po administered as single dose by LC-MS/MS analysis. Format: ADME, organism-based. The arrangement: dose 10 mg/kg, route oral. Conditions: in vivo.
Data set [18] has as its system Staphylococcus aureus. The data set is described as follows: In vivo anti-virulence activity against Staphylococcus aureus Newman infected in BALB/c mouse model assessed as reduction in bacterial load in kidney at 0.2 mg bid for 3.5 days administered orally 6 hrs post infection by serial dilution method relative to control. It is filed as functional. The arrangement: scale not given: the % may be the effect or the level left. Put shortly:
as §3

A short description of data set [19]: Inhibition of CrtN in methicillin-resistant Staphylococcus aureus NF65Y assessed as reduction in staphyloxanthin levels after 48 hrs by spectrophotometric method-based pigment inhibition assay.

Sequence of Cytochrome P450 3A4 (P08684 whole entry): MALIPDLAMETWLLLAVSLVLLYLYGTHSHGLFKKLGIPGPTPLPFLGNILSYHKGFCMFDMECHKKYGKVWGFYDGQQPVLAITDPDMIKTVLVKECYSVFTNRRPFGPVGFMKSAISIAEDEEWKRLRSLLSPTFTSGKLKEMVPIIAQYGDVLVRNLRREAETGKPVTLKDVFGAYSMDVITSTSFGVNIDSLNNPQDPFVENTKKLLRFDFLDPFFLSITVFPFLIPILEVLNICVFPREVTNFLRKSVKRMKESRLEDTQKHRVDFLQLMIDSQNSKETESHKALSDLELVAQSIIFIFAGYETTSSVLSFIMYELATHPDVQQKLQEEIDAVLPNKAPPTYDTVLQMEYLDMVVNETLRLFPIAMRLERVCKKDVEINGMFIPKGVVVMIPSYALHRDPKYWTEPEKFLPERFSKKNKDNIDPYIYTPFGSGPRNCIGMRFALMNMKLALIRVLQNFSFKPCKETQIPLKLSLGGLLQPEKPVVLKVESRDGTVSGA

For `CN(C/C=C/c1ccc(-c2ccccc2)cc1)Cc1cccc2cc[nH]c12.Cl`, the Activity in the data set on Staphylococcus aureus [1], in the data set with Staphylococcus aureus [2] and in the data set with Staphylococcus aureus [6] was greater than 95% throughout. Also, in data set [3], the half-life (commonly the time needed for the level to fall by half in the phase considered) at 2 µM turned out to be 93.7 min. The result in the data set with Staphylococcus aureus [4] was Active. The MIC80 (commonly an inhibitory concentration at the 80% level, which refers to growth in some studies and to a panel of isolates in others) in the data set on Trichophyton verrucosum was greater than 64 µg/mL. The outcome in the data set with Staphylococcus aureus [5] was inactive.
Take `CN(C/C=C/c1ccc(-c2ccccc2)cc1)Cc1coc2ccccc12.Cl`: the IC50 (usually the concentration needed to halve the response being measured) in data set [7] is 1.8 nM; in [9] it was 0.02 nM; at Cytochrome P450 3A4 it was greater than 10 µM; in data set [13], 5.6 nM; in [19], 1 nM. The MIC (usually the least concentration at which growth counts as inhibited) against Pseudomonas aeruginosa was greater than 500 µg/mL. The Activity in the data set with Staphylococcus aureus [1] was greater than 95%; in the data set on Staphylococcus aureus [2], greater than 95%; with Staphylococcus aureus [8], greater than 55.3%; in the data set with Rattus norvegicus, “Non-Toxic”; in the data set with Staphylococcus aureus [18], 90%; in the data set with Staphylococcus aureus [6], greater than 95%. Besides, the Survival with Staphylococcus aureus [10] was 80%. Further, the half-life in data set [11] is 123 min. The t1/2 with Liver amounted to 50.7 min. The AUC(0-inf) (commonly total exposure, with the tail of the curve extrapolated) in data set [12] stood at 1090 ng·h/mL. For the same molecule, the survival at 1 µM in the data set with Staphylococcus aureus [4] came to 3%. Further, the outcome in the data set on Staphylococcus aureus [14], in the data set on Staphylococcus aureus [16] and in the data set with Staphylococcus aureus [5] was Active. Also, the outcome in the data set with Staphylococcus aureus [15] was inactive. Further, the highest level in [17] (Cmax) was 801 ng/mL. The MIC80 against Trichophyton verrucosum was greater than 64 µg/mL.
